pIC50: −log10 of the molar value. Calls of active or inactive are those of the source. The rule behind the calls is not given here.
Assays:
LNCaP [1] = experiment: Cytotoxicity against androgen-dependent human LNCAP cells after 72 hrs by SRB assay; type: functional, cell-based
Method in brief: (§1)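 SRB assay. Cells were seeded at 3-5 × 10^3 per well in RPMI-1640 with 10% FBS and exposed to a range of concentrations for 72 h; final DMSO was <0.5%. Cells were then fixed in cold 50% TCA for 30 min, stained with 0.04% SRB for 30 min, solubilized in 10 mM Tris base, and read at 515 nm. IC50 is 50% growth inhibition versus untreated control, by log-linear interpolation; mean ± SE of ≥3 independent experiments.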

PC-3 [2] = experiment: Cytotoxicity against androgen-independent human PC3 cells after 72 hrs by SRB assay; type: functional, cell-based; conditions: PC-3, 72 h; method in brief: as §1
LNCaP [3] = experiment: Antiproliferative activity against androgen-dependent human LNCAP cells after 72 hrs by SRB assay; type: functional, cell-based; method in brief: as §1
PC-3 [4] = experiment: Antiproliferative activity against androgen-independent human PC3 cells after 72 hrs by SRB assay; type: functional, cell-based; method in brief: as §1
LNCaP [5] = experiment: Inhibition of actin based pseudopodia formation in androgen-dependent human LNCAP cells at 40 uM after 48 hrs by DAPI staining based fluorescence microscopy assay; type: functional, cell-based
Method in brief: (§2)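 Cells in RPMI-1640 with 10% FBS were plated on chamber slides for 12 h, then exposed to compound or DMSO for 48 h at 37 °C. Cells were fixed in 4% paraformaldehyde in PBS, nuclei were stained with DAPI, and nuclear and pseudopodia morphology was examined by fluorescence microscopy.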

PC-3 [6] = experiment: Inhibition of actin based pseudopodia formation in androgen-dependent human PC3 cells at 40 uM after 48 hrs by DAPI staining based fluorescence microscopy assay; type: functional, cell-based; conditions: in the assay text read “androgen-independent” for “androgen-dependent”; method in brief: as §2
PC-3 [7] = experiment: Induction of nuclear enlargement in androgen-dependent human PC3 cells at 40 uM after 48 hrs by DAPI staining based fluorescence microscopy assay; type: functional, cell-based; conditions: in the assay text read “androgen-independent” for “androgen-dependent”; method in brief: as §2
LNCaP [8] = experiment: Inhibition of actin based pseudopodia formation in androgen-dependent human LNCAP cells at 100 uM after 48 hrs by DAPI staining based fluorescence microscopy assay; type: functional, cell-based
Method in brief: (§3)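 Cells were plated in RPMI-1640 with 10% FBS in chamber slides for 12 h, then exposed to compound or DMSO vehicle for 48 h at 37 °C in 5% CO2. They were fixed with 4% paraformaldehyde in PBS, nuclei were stained with DAPI, and the slides were mounted. Pseudopodia and pseudopodia-like extensions were scored visually by fluorescence microscopy against untreated (DMSO) controls.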

PC-3 [9] = experiment: Inhibition of actin based pseudopodia formation in androgen-dependent human PC3 cells at 100 uM after 48 hrs by DAPI staining based fluorescence microscopy assay; type: functional, cell-based; method in brief: as §3
PC-3 [10] = experiment: Cytotoxicity against androgen-independent human PC3 cells at 100 uM within 48 hrs by SRB assay; type: functional, cell-based
PC-3 [11] = experiment: Induction of multinucleation in androgen-dependent human PC3 cells at 40 uM after 48 hrs by DAPI staining based fluorescence microscopy assay; type: functional, cell-based; conditions: in the assay text read “androgen-independent” for “androgen-dependent”; method in brief: as §2
LNCaP [12] = experiment: Inhibition of actin based pseudopodia formation in androgen-dependent human LNCAP cells at 50 uM after 48 hrs by DAPI staining based fluorescence microscopy assay; type: functional, cell-based; method in brief: as §2
PC-3 [13] = experiment: Inhibition of actin based pseudopodia formation in androgen-dependent human PC3 cells at 50 uM after 48 hrs by DAPI staining based fluorescence microscopy assay; type: functional, cell-based; conditions: in the assay text read “androgen-independent” for “androgen-dependent”; method in brief: as §2
PC-3 [14] = experiment: Induction of multinucleation in androgen-dependent human PC3 cells at 50 uM after 48 hrs by DAPI staining based fluorescence microscopy assay; type: functional, cell-based; conditions: in the assay text read “androgen-independent” for “androgen-dependent”; method in brief: as §2
[15] = Drug localization in cytosol of androgen-independent human PC3 cells at 50 uM after 48 hrs by DAPI staining based fluorescence microscopy assay; type: ADME, cell-based, PC-3
LNCaP [16] = experiment: Inhibition of actin based pseudopodia formation in androgen-dependent human LNCAP cells at 30 uM after 48 hrs by DAPI staining based fluorescence microscopy assay; type: functional, cell-based; method in brief: as §2
PC-3 [17] = experiment: Inhibition of actin based pseudopodia formation in androgen-dependent human PC3 cells at 30 uM after 48 hrs by DAPI staining based fluorescence microscopy assay; type: functional, cell-based; conditions: in the assay text read “androgen-independent” for “androgen-dependent”; method in brief: as §2
PC-3 [18] = experiment: Induction of nuclear enlargement in androgen-dependent human PC3 cells at 30 uM after 48 hrs by DAPI staining based fluorescence microscopy assay; type: functional, cell-based; conditions: in the assay text read “androgen-independent” for “androgen-dependent”; method in brief: as §2
[19] = Drug localization in nucleus of androgen-independent human PC3 cells at 30 uM after 48 hrs by DAPI staining based fluorescence microscopy assay; type: ADME, cell-based; conditions: pc-3, 48 h

Structure (SMILES) | pIC50 (LNCaP [1]) | pIC50 (PC-3 [2]) | Activity (LNCaP [3]) | Activity (PC-3 [4]) | further results
COc1cc(/C=C/C(=O)/C=C(O)/C=C/c2ccc(OC(C)(C)C(=O)Nc3ccc(F)c(C(F)(F)F)c3)c(OC)c2)ccc1O | 4.26 | 4.28 | Dose-dependent effect | Dose-dependent effect | 
COc1cc(/C=C/C(=O)/C=C(O)/C=C/c2ccc(OC(C)(C)C(=O)Nc3ccc(C)c(C(F)(F)F)c3)c(OC)c2)ccc1O | < 4.00 | < 4.00 | Dose-dependent effect | Dose-dependent effect | 
COc1ccc(/C=C/C(=O)/C=C(O)/C=C/c2ccc(OCC(C)(O)C(=O)Nc3ccc(C#N)c(C(F)(F)F)c3)c(OC)c2)cc1OC (stereo not given) | 4.14 | 4.00 | Dose-dependent effect | Dose-dependent effect | 
COc1cc(/C=C/C(=O)/C=C(O)/C=C/c2ccc(OC(C)(C)C(=O)Nc3ccc(Cl)c(C(F)(F)F)c3)c(OC)c2)ccc1O | < 4.00 | < 4.00 | Dose-dependent effect | Dose-dependent effect | 
COc1cc(/C=C/C(O)=C/C(=O)/C=C/c2ccc(OC)c(OC)c2)ccc1O [METHYLCURCUMIN] | 4.33 | 4.48 |  |  | inhibition (LNCaP [5]): Active; inhibition (PC-3 [6]): Active; Activity (PC-3 [7]): Active
COc1ccc(/C=C/C(=O)/C(F)=C(O)/C=C/c2ccc(OC)c(OC)c2)cc1OC | 4.56 | 4.75 |  |  | 
COc1ccc(/C=C/C(=O)/C=C(O)/C=C/c2ccc(OC)c(OC)c2)cc1OC [DIMETHYLCURCUMIN] | 4.82 | 4.63 |  |  | 
COc1ccc(/C=C/C(=O)/C=C(O)/C=C/c2ccc(OC(C)(C)C(=O)Nc3ccc(C#N)c(C(F)(F)F)c3)c(OC)c2)cc1OC | < 4.00 | < 4.00 | Dose-dependent effect | Dose-dependent effect | 
COc1ccc(/C=C/C(=O)/C=C(O)/C=C/c2ccc(OC(C)(C)C(=O)Nc3ccc(Cl)c(C(F)(F)F)c3)c(OC)c2)cc1OC | < 4.00 | < 4.00 | Dose-dependent effect | Dose-dependent effect | 
CC(O)(CS(=O)(=O)c1ccc(F)cc1)C(=O)Nc1ccc(C#N)c(C(F)(F)F)c1 (racemic) [BICALUTAMIDE] | 4.13 | 4.12 | Dose-dependent effect | Dose-dependent effect | inhibition (LNCaP [8]): inactive; inhibition (PC-3 [9]): Active; Activity (PC-3 [10]): inactive
COc1ccc(/C=C/C(=O)/C=C(O)/C=C/c2ccc(OCC(C)(O)C(=O)Nc3ccc([N+](=O)[O-])c(C(F)(F)F)c3)c(OC)c2)cc1OC (stereo not given) | 4.38 | 4.41 | Dose-dependent effect | Dose-dependent effect | inhibition (LNCaP [5]): Active; inhibition (PC-3 [6]): Active; Activity (PC-3 [11]): Active
COc1ccc(/C=C/C(=O)C(F)(F)C(=O)/C=C/c2ccc(OC)c(OC)c2)cc1OC | 4.27 | 4.35 |  |  | 
COc1cc(/C=C/C(=O)/C=C(O)/C=C/c2ccc(OC(C)(C)C(=O)Nc3ccc(C#N)c(C(F)(F)F)c3)c(OC)c2)ccc1O | 4.26 | 4.32 | Dose-dependent effect | Dose-dependent effect | inhibition (LNCaP [12]): Active; inhibition (PC-3 [13]): Active; Activity (PC-3 [14]): Active; Drug uptake [15]: Active
CC(C)C(=O)Nc1ccc([N+](=O)[O-])c(C(F)(F)F)c1 [FLUTAMIDE] | 4.09 | 4.01 | Dose-dependent effect | Dose-dependent effect | Activity (PC-3 [10]): inactive
COc1cc(/C=C/C(=O)CC(=O)/C=C/c2ccc(O)c(OC)c2)ccc1O [CURCUMIN] | 4.44 | 4.44 |  |  | inhibition (LNCaP [16]): Active; inhibition (PC-3 [17]): Active; Activity (PC-3 [18]): Active; Drug uptake [19]: Active
COc1ccc(/C=C/C(=O)/C=C(O)/C=C/c2ccc(OCCCCCCCCCCC(=O)Nc3ccc(C#N)c(C(F)(F)F)c3)c(OC)c2)cc1OC | < 4.00 | < 4.00 |  |  | 
COc1cc(/C=C/C(=O)/C=C(O)/C=C/c2ccc(OC(C)(C)C(=O)Nc3ccc([N+](=O)[O-])c(C(F)(F)F)c3)c(OC)c2)ccc1O | < 4.00 | < 4.00 | Dose-dependent effect | Dose-dependent effect | 
COc1ccc(/C=C/C(=O)/C=C(O)/C=C/c2ccc(OC(C)(C)C(=O)Nc3ccc([N+](=O)[O-])c(C(F)(F)F)c3)c(OC)c2)cc1OC | < 4.00 | < 4.00 | Dose-dependent effect | Dose-dependent effect | 
COc1ccc(/C=C/C(=O)/C=C(O)/C=C/c2ccc(OCCCC(=O)Nc3ccc(C#N)c(C(F)(F)F)c3)c(OC)c2)cc1OC | 4.02 | < 4.00 |  |  | 

From ChEMBL document CHEMBL2046304, “Antitumor agents 290. Design, synthesis, and biological evaluation of new LNCaP and PC-3 cytotoxic curcumin analogs conjugated with anti-androgens” (Bioorg Med Chem, 2012)
